Laboratory results reported in ChEMBL document CHEMBL5724801, “EUbOPEN Chemogenomics Library - Multiplex” (2024).
“And” between values parts separate entries of the source, which are not always exact repeats. Identical values can stand only once. Non-standard residues stand in square brackets, D forms with d. Residues, ends and D or L forms follow the SMILES beside them.

These molecules were tested on HEK-293T (assay: Multiplex assay against HEK293T). Conditions: human, 12 h, 1 µM, compound concentration 1 uM.
Format: toxicity, cell-based
Method in brief: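 Live cells carried four stains from seeding: Hoechst33342, BioTracker Green Microtubule Cytoskeleton Dye, MitoTracker Red and Annexin V Alexa Fluor 680. They were imaged on a CQ1 microscope at 37°C and 5% CO2 after compound addition. Using CellPathfinder machine-learning gating, cells were split into Hoechst high-intensity objects or normal cells, normal cells into healthy, pyknosed or fragmented nuclei, and pyknosed cells into mitotic or apoptotic; tubulin, mitochondrial-mass and membrane-permeability phenotypes are per cents of healthy-nucleus cells.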

Row | Structure (SMILES) | Population Apoptotic (%) | Population Fragmented Nuclei (%) | Population Healthy Nuclei (%) | Population Hoechst High Intensity Objects (%) | Population Membrane Permeable-Phenotype (%) | Population Mitochondria Different-Phenotype (%) | Population Mitotic Cells (%) | Population Normal (%) | Population Pyknosed Nuclei (%) | Population Tubulin-Different-Phenotype (%)
1 | C[C@H]1[C@H]2CC[C@H]3[C@@H]4CC=C5C[C@@H](N(C)C)CC[C@]5(C)[C@H]4CC[C@]23CN1C [CONESSINE] | 35% and 48% | 5% and 4% | 78% and 85% | 6% and 8% | 0% | 39% and 58% | 65% and 51% | 93% and 91% | 16% and 10% | 26% and 22%
2 | CCCC(CCC)C(=O)O [VALPROIC ACID] | 39% and 28% | 6% and 5% | 81% and 79% | 6% and 5% | 0% | 29% and 46% | 60% and 71% | 93% and 94% | 12% and 15% | 20% and 16%
3 | CC(C)C[C@@H]1NC(=O)[C@@H](C(C)C)NC(=O)[C@@H]2CCCN2C(=O)[C@@H](CC(=O)O)NC(=O)[C@@H](Cc2c[nH]c3ccccc23)NC1=O [BQ-123] (cyclo(L[dW][dD]P[dV])) | 46% | 7% and 5% | 80% and 82% | 4% and 7% | 0% | 39% and 59% | 53% | 95% and 92% | 11% | 32% and 19%

Same assay, conditions: human, 12 h, 1 µM, compound concentration 1 uM

Row | Structure (SMILES) | Total Cell Count
4 | C[C@H]1[C@H]2CC[C@H]3[C@@H]4CC=C5C[C@@H](N(C)C)CC[C@]5(C)[C@H]4CC[C@]23CN1C [CONESSINE] | 400 and 356
5 | CCCC(CCC)C(=O)O [VALPROIC ACID] | 513 and 367
6 | CC(C)C[C@@H]1NC(=O)[C@@H](C(C)C)NC(=O)[C@@H]2CCCN2C(=O)[C@@H](CC(=O)O)NC(=O)[C@@H](Cc2c[nH]c3ccccc23)NC1=O [BQ-123] (cyclo(L[dW][dD]P[dV])) | 376 and 392

Same assay, conditions: human, 12 h, 10 µM, compound concentration 10 uM

Row | Structure (SMILES) | Population Apoptotic (%) | Population Fragmented Nuclei (%) | Population Healthy Nuclei (%) | Population Hoechst High Intensity Objects (%) | Population Membrane Permeable-Phenotype (%) | Population Mitochondria Different-Phenotype (%) | Population Mitotic Cells (%) | Population Normal (%) | Population Pyknosed Nuclei (%) | Population Tubulin-Different-Phenotype (%)
7 | C[C@H]1[C@H]2CC[C@H]3[C@@H]4CC=C5C[C@@H](N(C)C)CC[C@]5(C)[C@H]4CC[C@]23CN1C [CONESSINE] | 35% and 59% | 6% and 7% | 77% and 78% | 6% and 9% | 1% and 0% | 56% and 62% | 65% and 40% | 93% and 90% | 15% and 14% | 38% and 30%
8 | CCCC(CCC)C(=O)O [VALPROIC ACID] | 34% and 44% | 6% and 7% | 82% and 81% | 6% | 0% | 40% and 49% | 66% and 55% | 93% | 11% | 26% and 20%
9 | CC(C)C[C@@H]1NC(=O)[C@@H](C(C)C)NC(=O)[C@@H]2CCCN2C(=O)[C@@H](CC(=O)O)NC(=O)[C@@H](Cc2c[nH]c3ccccc23)NC1=O [BQ-123] (cyclo(L[dW][dD]P[dV])) | 30% and 71% | 7% and 5% | 78% | 7% and 11% | 0% | 48% and 65% | 69% and 28% | 92% and 88% | 14% and 16% | 31% and 22%

Same assay, conditions: human, 12 h, 10 µM, compound concentration 10 uM

Row | Structure (SMILES) | Total Cell Count
10 | C[C@H]1[C@H]2CC[C@H]3[C@@H]4CC=C5C[C@@H](N(C)C)CC[C@]5(C)[C@H]4CC[C@]23CN1C [CONESSINE] | 419 and 384
11 | CCCC(CCC)C(=O)O [VALPROIC ACID] | 455 and 446
12 | CC(C)C[C@@H]1NC(=O)[C@@H](C(C)C)NC(=O)[C@@H]2CCCN2C(=O)[C@@H](CC(=O)O)NC(=O)[C@@H](Cc2c[nH]c3ccccc23)NC1=O [BQ-123] (cyclo(L[dW][dD]P[dV])) | 387 and 265

Same assay, conditions: human, 24 h, 1 µM, compound concentration 1 uM

Row | Structure (SMILES) | Population Apoptotic (%) | Population Fragmented Nuclei (%) | Population Healthy Nuclei (%) | Population Hoechst High Intensity Objects (%) | Population Membrane Permeable-Phenotype (%) | Population Mitochondria Different-Phenotype (%) | Population Mitotic Cells (%) | Population Normal (%) | Population Pyknosed Nuclei (%) | Population Tubulin-Different-Phenotype (%)
13 | C[C@H]1[C@H]2CC[C@H]3[C@@H]4CC=C5C[C@@H](N(C)C)CC[C@]5(C)[C@H]4CC[C@]23CN1C [CONESSINE] | 26% and 25% | 9% and 8% | 80% and 81% | 5% and 4% | 1% and 0% | 22% and 34% | 73% and 75% | 94% and 95% | 10% | 17% and 16%
14 | CCCC(CCC)C(=O)O [VALPROIC ACID] | 28% and 45% | 8% and 6% | 78% and 83% | 4% | 1% and 0% | 22% and 26% | 71% and 54% | 95% | 12% and 9% | 16% and 10%
15 | CC(C)C[C@@H]1NC(=O)[C@@H](C(C)C)NC(=O)[C@@H]2CCCN2C(=O)[C@@H](CC(=O)O)NC(=O)[C@@H](Cc2c[nH]c3ccccc23)NC1=O [BQ-123] (cyclo(L[dW][dD]P[dV])) | 26% and 40% | 10% and 7% | 79% and 82% | 3% and 5% | 0% | 27% and 35% | 73% and 59% | 96% and 94% | 9% | 21% and 14%

Same assay, conditions: human, 24 h, 1 µM, compound concentration 1 uM

Row | Structure (SMILES) | Total Cell Count
16 | C[C@H]1[C@H]2CC[C@H]3[C@@H]4CC=C5C[C@@H](N(C)C)CC[C@]5(C)[C@H]4CC[C@]23CN1C [CONESSINE] | 514 and 484
17 | CCCC(CCC)C(=O)O [VALPROIC ACID] | 663 and 469
18 | CC(C)C[C@@H]1NC(=O)[C@@H](C(C)C)NC(=O)[C@@H]2CCCN2C(=O)[C@@H](CC(=O)O)NC(=O)[C@@H](Cc2c[nH]c3ccccc23)NC1=O [BQ-123] (cyclo(L[dW][dD]P[dV])) | 497 and 538

Same assay, conditions: human, 24 h, 10 µM, compound concentration 10 uM

Row | Structure (SMILES) | Population Apoptotic (%) | Population Fragmented Nuclei (%) | Population Healthy Nuclei (%) | Population Hoechst High Intensity Objects (%) | Population Membrane Permeable-Phenotype (%) | Population Mitochondria Different-Phenotype (%) | Population Mitotic Cells (%) | Population Normal (%) | Population Pyknosed Nuclei (%) | Population Tubulin-Different-Phenotype (%)
19 | C[C@H]1[C@H]2CC[C@H]3[C@@H]4CC=C5C[C@@H](N(C)C)CC[C@]5(C)[C@H]4CC[C@]23CN1C [CONESSINE] | 27% and 47% | 9% | 79% and 82% | 6% and 9% | 1% and 0% | 38% and 43% | 72% and 52% | 93% and 90% | 11% and 7% | 28% and 24%
20 | CCCC(CCC)C(=O)O [VALPROIC ACID] | 28% and 23% | 9% and 8% | 81% and 86% | 4% and 3% | 0% | 16% and 30% | 71% and 76% | 95% and 96% | 9% and 5% | 15% and 11%
21 | CC(C)C[C@@H]1NC(=O)[C@@H](C(C)C)NC(=O)[C@@H]2CCCN2C(=O)[C@@H](CC(=O)O)NC(=O)[C@@H](Cc2c[nH]c3ccccc23)NC1=O [BQ-123] (cyclo(L[dW][dD]P[dV])) | 25% and 57% | 11% and 8% | 77% and 78% | 6% and 7% | 0% | 31% and 50% | 75% and 42% | 93% and 92% | 11% and 12% | 24% and 18%

Same assay, conditions: human, 24 h, 10 µM, compound concentration 10 uM

Row | Structure (SMILES) | Total Cell Count
22 | C[C@H]1[C@H]2CC[C@H]3[C@@H]4CC=C5C[C@@H](N(C)C)CC[C@]5(C)[C@H]4CC[C@]23CN1C [CONESSINE] | 572 and 474
23 | CCCC(CCC)C(=O)O [VALPROIC ACID] | 649 and 593
24 | CC(C)C[C@@H]1NC(=O)[C@@H](C(C)C)NC(=O)[C@@H]2CCCN2C(=O)[C@@H](CC(=O)O)NC(=O)[C@@H](Cc2c[nH]c3ccccc23)NC1=O [BQ-123] (cyclo(L[dW][dD]P[dV])) | 511 and 302

Same assay, conditions: human, 48 h, 1 µM, compound concentration 1 uM

Row | Structure (SMILES) | Population Apoptotic (%) | Population Fragmented Nuclei (%) | Population Healthy Nuclei (%) | Population Hoechst High Intensity Objects (%) | Population Membrane Permeable-Phenotype (%) | Population Mitochondria Different-Phenotype (%) | Population Mitotic Cells (%) | Population Normal (%) | Population Pyknosed Nuclei (%) | Population Tubulin-Different-Phenotype (%)
25 | C[C@H]1[C@H]2CC[C@H]3[C@@H]4CC=C5C[C@@H](N(C)C)CC[C@]5(C)[C@H]4CC[C@]23CN1C [CONESSINE] | 30% and 36% | 9% and 10% | 82% and 83% | 2% and 4% | 1% | 18% and 20% | 69% and 63% | 97% and 95% | 7% and 5% | 12% and 11%
26 | CCCC(CCC)C(=O)O [VALPROIC ACID] | 19% and 36% | 14% and 10% | 78% and 81% | 2% and 3% | 3% and 1% | 11% and 17% | 80% and 63% | 97% and 96% | 6% and 8% | 9% and 10%
27 | CC(C)C[C@@H]1NC(=O)[C@@H](C(C)C)NC(=O)[C@@H]2CCCN2C(=O)[C@@H](CC(=O)O)NC(=O)[C@@H](Cc2c[nH]c3ccccc23)NC1=O [BQ-123] (cyclo(L[dW][dD]P[dV])) | 21% and 24% | 11% | 79% and 81% | 3% and 5% | 0% and 1% | 22% and 18% | 78% and 75% | 96% and 94% | 9% and 7% | 15% and 10%

Same assay, conditions: human, 48 h, 1 µM, compound concentration 1 uM

Row | Structure (SMILES) | Total Cell Count
28 | C[C@H]1[C@H]2CC[C@H]3[C@@H]4CC=C5C[C@@H](N(C)C)CC[C@]5(C)[C@H]4CC[C@]23CN1C [CONESSINE] | 735 and 630
29 | CCCC(CCC)C(=O)O [VALPROIC ACID] | 1112 and 700
30 | CC(C)C[C@@H]1NC(=O)[C@@H](C(C)C)NC(=O)[C@@H]2CCCN2C(=O)[C@@H](CC(=O)O)NC(=O)[C@@H](Cc2c[nH]c3ccccc23)NC1=O [BQ-123] (cyclo(L[dW][dD]P[dV])) | 719 and 777

Same assay, conditions: human, 48 h, 10 µM, compound concentration 10 uM

Row | Structure (SMILES) | Population Apoptotic (%) | Population Fragmented Nuclei (%) | Population Healthy Nuclei (%) | Population Hoechst High Intensity Objects (%) | Population Membrane Permeable-Phenotype (%) | Population Mitochondria Different-Phenotype (%) | Population Mitotic Cells (%) | Population Normal (%) | Population Pyknosed Nuclei (%) | Population Tubulin-Different-Phenotype (%)
31 | C[C@H]1[C@H]2CC[C@H]3[C@@H]4CC=C5C[C@@H](N(C)C)CC[C@]5(C)[C@H]4CC[C@]23CN1C [CONESSINE] | 27% and 36% | 14% and 10% | 78% and 81% | 4% and 5% | 1% and 0% | 23% and 32% | 72% and 63% | 95% and 94% | 6% and 7% | 15% and 17%
32 | CCCC(CCC)C(=O)O [VALPROIC ACID] | 21% and 27% | 15% and 13% | 79% and 82% | 3% and 1% | 1% and 2% | 11% and 12% | 78% and 72% | 96% and 98% | 5% and 4% | 9% and 6%
33 | CC(C)C[C@@H]1NC(=O)[C@@H](C(C)C)NC(=O)[C@@H]2CCCN2C(=O)[C@@H](CC(=O)O)NC(=O)[C@@H](Cc2c[nH]c3ccccc23)NC1=O [BQ-123] (cyclo(L[dW][dD]P[dV])) | 25% and 40% | 16% and 11% | 77% and 80% | 3% | 1% and 0% | 21% and 29% | 75% and 59% | 96% | 6% and 8% | 15% and 16%

Same assay, conditions: human, 48 h, 10 µM, compound concentration 10 uM

Row | Structure (SMILES) | Total Cell Count
34 | C[C@H]1[C@H]2CC[C@H]3[C@@H]4CC=C5C[C@@H](N(C)C)CC[C@]5(C)[C@H]4CC[C@]23CN1C [CONESSINE] | 767 and 618
35 | CCCC(CCC)C(=O)O [VALPROIC ACID] | 1088 and 947
36 | CC(C)C[C@@H]1NC(=O)[C@@H](C(C)C)NC(=O)[C@@H]2CCCN2C(=O)[C@@H](CC(=O)O)NC(=O)[C@@H](Cc2c[nH]c3ccccc23)NC1=O [BQ-123] (cyclo(L[dW][dD]P[dV])) | 756 and 477
